ChEMBL document CHEMBL5712071, “BET bromodomain protein inhibition is a therapeutic option for medulloblastoma” (Oncotarget, 2013)
Activity calls are given as the source filed them. The calls are words filed in the database; no cut-off is given here.

Assays:
[1] = system: UW228; assay: Anti-proliferative activity against human UW228 cells assessed as reduction in cell viability incubated for 96 hrs by MTT assay; assay type: functional, cell-based; settings: UW228, 96 h
How it was run: (§1)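 Cells seeded in triplicate at 2 × 10^3 per well and allowed to adhere for 24h. JQ1 was given as serial dilutions in full medium, 1nM-6µM, from a 10 mM DMSO stock. Viability was read by MTT at each time point and IC50 derived from dose-response curves. Culture media were RPMI 1640/10% FCS for HD-MB3 (plus 1% NEAA), ONS-76, Daoy and UW-228, and EMEM/10% FCS for D-283 and D-341.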

[2] = system: D283 Med; assay: Anti-proliferative activity against human D283 cells assessed as reduction in cell viability incubated for 96 hrs by MTT assay; assay type: functional, cell-based; how it was run: as §1
[3] = system: UW228; assay: Anti-proliferative activity against human UW228 cells assessed as reduction in cell viability incubated for 48 hrs by MTT assay; assay type: functional, cell-based; settings: UW228, 48 h; how it was run: as §1
[4] = system: HD-MB03; assay: Induction of apoptosis in human HD-MB03 cells assessed as increase in population of cells in G1 phase at 500 nM incubated for 72 hrs by flow cytometry; assay type: functional, cell-based
How it was run: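 Cells were cultured with 500 nM JQ1 or DMSO control, trypsinised and washed 3 times in PBS. DNA was stained with propidium iodide for 15 min and DNA content analysed by flow cytometry to give G1 and sub-G1 fractions.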

[5] = system: Daoy; assay: Induction of apoptosis in human Daoy cells assessed as increase in population of cells in G1 phase at 500 nM incubated for 72 hrs by ELISA; assay type: functional, cell-based
[6] = biological target: Bromodomain-containing protein 4 (Homo sapiens) (UniProt O60885); settings: Daoy, dose 500.0 nM, time 24.0 hrs
[7] = system: ONS-76; assay: Anti-proliferative activity against human ONS-76 cells assessed as reduction in cell viability incubated for 120 hrs by MTT assay; assay type: functional, cell-based; settings: ONS-76, 120 h; how it was run: as §1
[8] = biological target: Bromodomain-containing protein 4 (Homo sapiens) (UniProt O60885); settings: HD-MB03, dose 500.0 nM, time 72.0 hrs

Cc1sc2c(c1C)C(c1ccc(Cl)cc1)=N[C@@H](CC(=O)OC(C)(C)C)c1nnc(C)n1-2
IC50 [1]: > 1000 nM | IC50 [2]: 256 nM | IC50 [3]: > 1000 nM | Activity [4]: Active | Activity [5]: Active | inhibition [6]: Active | IC50 [7]: 123 nM | inhibition [8]: Active
